ChEMBL document CHEMBL3102835, “Dimeric unnatural polyproline-rich peptides with enhanced antibacterial activity” (Bioorg Med Chem Lett, 2014)
≈ marks a conversion by molar mass, not a printed value.

Tests used:
Escherichia coli [1] = assay: Antibacterial activity against Escherichia coli ATCC 25922 assessed as release of beta-galactosidase at 20 µM after 1 hr relative to control
Escherichia coli [2] = assay: Drug uptake in Escherichia coli ATCC 25922 assessed as increase in cellular fluorescence at 10 uM after 6 hrs by confocal microscopic analysis; type: ADME, organism-based; conditions: in vivo
In short: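 E. coli ATCC 25922 grown to mid-exponential phase in MHB at 37 °C, pelleted and resuspended in fresh MHB. Exposed to 10 µM fluorescein-labelled peptide or buffer for 10 min, 1 h or 6 h at 37 °C. Cells washed in PBS, fixed in 10% formalin, stained with 1 µM Hoechst, mounted on poly-lysine coverslips. Confocal imaging at equal laser intensity.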

Escherichia coli [3] = assay: Antibacterial activity against Escherichia coli by broth microdilution method; type: functional
In short: (§1)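 Broth microdilution. E. coli ATCC 25922 or S. aureus ATCC 25923 grown to mid-exponential phase in TSB at 37 °C, 200 rpm. MIC taken as the lowest concentration with no growth.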

Staphylococcus aureus = assay: Antibacterial activity against Staphylococcus aureus by broth microdilution method; type: functional
In short: as §1

Escherichia coli [4] = assay: Antibacterial activity against Escherichia coli ATCC 25922 assessed as release of beta-galactosidase at 5 times MIC after 1 hr relative to control; type: functional
Escherichia coli [5] = assay: Antibacterial activity against Escherichia coli ATCC 25922 assessed as release of beta-galactosidase after 1 hr relative to control; type: functional
In short: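 Cells washed twice in TSB, then exposed to peptide at 1× or 5× MIC for 1 h at 37 °C. Supernatant collected by cold centrifugation and mixed with ONPG. Release expressed versus buffer control.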

[6] = Toxicity in human RBC assessed as hemolysis by measuring hemoglobin release at 1 uM after 1 hr; type: cell-based; conditions: erythrocyte
In short: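 Fresh human RBCs from healthy volunteers, washed three times in PBS pH 7.4 and used as an 8% (v/v) suspension. Mixed with two-fold serial peptide dilutions and incubated 1 h at 37 °C. Positive controls were melittin and 1% Triton X-100.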

SMILES | Drug uptake (Escherichia coli [2]) | MIC (Escherichia coli [3]) | MIC (Staphylococcus aureus) | fold change (FC) (Escherichia coli [1]) | fold change (FC) (Escherichia coli [4]) | fold change (FC) (Escherichia coli [5]) | Activity [6]
CC(=O)NCC(=O)N(CCCCC(=O)NCCC(=O)N1CC(OCC(C)C)C[C@H]1C(=O)N1CC(OCCCNC(=N)N)C[C@H]1C(=O)N1CC(OCCCNC(=N)N)C[C@H]1C(=O)N1CC(OCC(C)C)C[C@H]1C(=O)N1CC(OCCCNC(=N)N)C[C@H]1C(=O)N1CC(OCCCNC(=N)N)C[C@H]1C(=O)N1CC(OCC(C)C)C[C@H]1C(=O)N1CC(OCCCNC(=N)N)C[C@H]1C(=O)N1CC(OCCCNC(=N)N)C[C@H]1C(=O)N1CC(OCC(C)C)C[C@H]1C(N)=O)CCCCC(=O)NCCC(=O)N1CC(OCC(C)C)C[C@H]1C(=O)N1CC(OCCCNC(=N)N)C[C@H]1C(=O)N1CC(OCCCNC(=N)N)C[C@H]1C(=O)N1CC(OCC(C)C)C[C@H]1C(=O)N1CC(OCCCNC(=N)N)C[C@H]1C(=O)N1CC(OCCCNC(=N)N)C[C@H]1C(=O)N1CC(OCC(C)C)C[C@H]1C(=O)N1CC(OCCCNC(=N)N)C[C@H]1C(=O)N1CC(OCCCNC(=N)N)C[C@H]1C(=O)N1CC(OCC(C)C)C[C@H]1C(N)=O (stereo not given in full) | – | 4 µM (≈ 17.4 µg/mL) | 8 µM (≈ 34.9 µg/mL) | – | – | – | –
CC(=O)NCC(=O)N(CCCCC(=O)NCCCC(=O)N1CC(OCC(C)C)C[C@H]1C(=O)N1CC(OCCCNC(=N)N)C[C@H]1C(=O)N1CC(OCCCNC(=N)N)C[C@H]1C(=O)N1CC(OCC(C)C)C[C@H]1C(=O)N1CC(OCCCNC(=N)N)C[C@H]1C(=O)N1CC(OCCCNC(=N)N)C[C@H]1C(=O)N1CC(OCC(C)C)C[C@H]1C(=O)N1CC(OCCCNC(=N)N)C[C@H]1C(=O)N1CC(OCCCNC(=N)N)C[C@H]1C(=O)N1CC(OCC(C)C)C[C@H]1C(N)=O)CCCCC(=O)NCCCC(=O)N1CC(OCC(C)C)C[C@H]1C(=O)N1CC(OCCCNC(=N)N)C[C@H]1C(=O)N1CC(OCCCNC(=N)N)C[C@H]1C(=O)N1CC(OCC(C)C)C[C@H]1C(=O)N1CC(OCCCNC(=N)N)C[C@H]1C(=O)N1CC(OCCCNC(=N)N)C[C@H]1C(=O)N1CC(OCC(C)C)C[C@H]1C(=O)N1CC(OCCCNC(=N)N)C[C@H]1C(=O)N1CC(OCCCNC(=N)N)C[C@H]1C(=O)N1CC(OCC(C)C)C[C@H]1C(N)=O (stereo not given in full) | – | 1 µM (≈ 4.39 µg/mL) | 4 µM (≈ 17.5 µg/mL) | – | – | – | –
CC[C@H](C)[C@H](NC(=O)CN)C(=O)NCC(=O)N[C@@H](C)C(=O)N[C@H](C(=O)N[C@@H](CC(C)C)C(=O)N[C@@H](CCCCN)C(=O)N[C@H](C(=O)N[C@@H](CC(C)C)C(=O)N[C@H](C(=O)N[C@H](C(=O)NCC(=O)N[C@@H](CC(C)C)C(=O)N1CCC[C@H]1C(=O)N[C@@H](C)C(=O)N[C@@H](CC(C)C)C(=O)N[C@H](C(=O)N[C@@H](CO)C(=O)N[C@@H](Cc1c[nH]c2ccccc12)C(=O)N[C@H](C(=O)N[C@@H](CCCCN)C(=O)N[C@@H](CCCNC(=N)N)C(=O)N[C@@H](CCCCN)C(=O)N[C@@H](CCCNC(=N)N)C(=O)N[C@@H](CCC(N)=O)C(=O)N[C@@H](CCC(N)=O)C(N)=O)[C@@H](C)CC)[C@@H](C)CC)[C@@H](C)O)[C@@H](C)O)C(C)C)C(C)C [MELITTIN] | – | – | – | – | – | 8 | Toxic

Second part, led by results:

Drug uptake (Escherichia coli [2]) | MIC (Escherichia coli [3]) | MIC (Staphylococcus aureus) | SMILES | fold change (FC) (Escherichia coli [1]) | fold change (FC) (Escherichia coli [4]) | fold change (FC) (Escherichia coli [5]) | Activity [6]
Active | 60 µM (≈ 143 µg/mL) | 60 µM (≈ 143 µg/mL) | CC(C)COC1C[C@@H](C(=O)N2CC(OCCCNC(=N)N)C[C@H]2C(=O)N2CC(OCCCNC(=N)N)C[C@H]2C(=O)N2CC(OCC(C)C)C[C@H]2C(=O)N2CC(OCCCNC(=N)N)C[C@H]2C(=O)N2CC(OCCCNC(=N)N)C[C@H]2C(=O)N2CC(OCC(C)C)C[C@H]2C(=O)N2CC(OCCCNC(=N)N)C[C@H]2C(=O)N2CC(OCCCNC(=N)N)C[C@H]2C(=O)N2C[C@@H](OCC(C)C)CC2C(N)=O)N(C(=O)CNC(=O)c2ccc(-c3c4ccc(=O)cc-4oc4cc(O)ccc34)c(C(=O)O)c2)C1 (stereo not given in full) | 3 | – | – | –
– | 1 µM (≈ 4.33 µg/mL) | 2 µM (≈ 8.66 µg/mL) | CC(=O)NCC(=O)N(CCCCC(=O)NCC(=O)N1CC(OCC(C)C)C[C@H]1C(=O)N1CC(OCCCNC(=N)N)C[C@H]1C(=O)N1CC(OCCCNC(=N)N)C[C@H]1C(=O)N1CC(OCC(C)C)C[C@H]1C(=O)N1CC(OCCCNC(=N)N)C[C@H]1C(=O)N1CC(OCCCNC(=N)N)C[C@H]1C(=O)N1CC(OCC(C)C)C[C@H]1C(=O)N1CC(OCCCNC(=N)N)C[C@H]1C(=O)N1CC(OCCCNC(=N)N)C[C@H]1C(=O)N1CC(OCC(C)C)C[C@H]1C(N)=O)CCCCC(=O)NCC(=O)N1CC(OCC(C)C)C[C@H]1C(=O)N1CC(OCCCNC(=N)N)C[C@H]1C(=O)N1CC(OCCCNC(=N)N)C[C@H]1C(=O)N1CC(OCC(C)C)C[C@H]1C(=O)N1CC(OCCCNC(=N)N)C[C@H]1C(=O)N1CC(OCCCNC(=N)N)C[C@H]1C(=O)N1CC(OCC(C)C)C[C@H]1C(=O)N1CC(OCCCNC(=N)N)C[C@H]1C(=O)N1CC(OCCCNC(=N)N)C[C@H]1C(=O)N1CC(OCC(C)C)C[C@H]1C(N)=O (stereo not given in full) | – | – | – | –
– | 4 µM (≈ 11.9 µg/mL) | 12 µM (≈ 35.7 µg/mL) | CC(C)COC1C[C@@H](C(=O)N2CC(OCCCNC(=N)N)C[C@H]2C(=O)N2CC(OCCCNC(=N)N)C[C@H]2C(=O)N2CC(OCC(C)C)C[C@H]2C(=O)N2CC(OCCCNC(=N)N)C[C@H]2C(=O)N2CC(OCCCNC(=N)N)C[C@H]2C(=O)N2CC(OCC(C)C)C[C@H]2C(=O)N2CC(OCCCNC(=N)N)C[C@H]2C(=O)N2CC(OCCCNC(=N)N)C[C@H]2C(=O)N2CC(OCC(C)C)C[C@H]2C(=O)N2CC(OCCCNC(=N)N)C[C@H]2C(=O)N2CC(OCCCNC(=N)N)C[C@H]2C(=O)N2CC(OCC(C)C)C[C@H]2C(N)=O)N(C(=O)CNC(=O)c2ccc(-c3c4ccc(=O)cc-4oc4cc(O)ccc34)c(C(=O)O)c2)C1 (stereo not given in full) | – | 3 | – | –
